Paper PMC7711931 (ACS Omega, 2020)

Columns and labels:
[1] = molecular target: T1, TR4-LBD (Homo sapiens, UniProt P49116); assay: Circular dichroism spectra of TR4-LBD with or without drug; conditions: TR4-LBD 0.2 mg/mL, drug 20 μM, 5 mM phosphate buffer pH 7.4
T1 sequence (P49116 341-583 limits assumed): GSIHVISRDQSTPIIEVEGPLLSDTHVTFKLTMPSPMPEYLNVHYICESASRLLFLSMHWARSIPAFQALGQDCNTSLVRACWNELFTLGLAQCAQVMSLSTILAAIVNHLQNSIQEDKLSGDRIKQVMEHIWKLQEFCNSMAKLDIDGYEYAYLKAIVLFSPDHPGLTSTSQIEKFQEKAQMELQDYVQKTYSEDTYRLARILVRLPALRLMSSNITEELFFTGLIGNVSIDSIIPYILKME
How it was run: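 TR4 ligand-binding domain was expressed in E. coli BL21(DE3) with an N-terminal His6-SUMO tag, purified on His-tag resin, cleaved with SUMO protease, and collected in the flow-through of a second His-tag step. It was desalted into 5 mM phosphate buffer and quantified by BCA. Spectra of protein with or without test compound were recorded in a 0.5 cm path-length cell.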

[2] = molecular target: T2, TR4 (Homo sapiens, UniProt P49116); assay: Dual-luciferase reporter assay of TR4 transactivation; assay type: cell-based; conditions: for Effect on TR4 transactivation: 10 μM, 24 h, 293T cells, DMSO negative control (Figure 3A); for Effect on TR4 transactivation in the presence of ATRA: drug 10 μM, ATRA 20 μM (Figure 3E); for Luciferase activity (TR4 transactivation), validation of the reporter system: 293T cells cotransfected with pGLO-TR4RE-Dluc and TR4 (Figure 2B)
T2 sequence (P49116 1-596): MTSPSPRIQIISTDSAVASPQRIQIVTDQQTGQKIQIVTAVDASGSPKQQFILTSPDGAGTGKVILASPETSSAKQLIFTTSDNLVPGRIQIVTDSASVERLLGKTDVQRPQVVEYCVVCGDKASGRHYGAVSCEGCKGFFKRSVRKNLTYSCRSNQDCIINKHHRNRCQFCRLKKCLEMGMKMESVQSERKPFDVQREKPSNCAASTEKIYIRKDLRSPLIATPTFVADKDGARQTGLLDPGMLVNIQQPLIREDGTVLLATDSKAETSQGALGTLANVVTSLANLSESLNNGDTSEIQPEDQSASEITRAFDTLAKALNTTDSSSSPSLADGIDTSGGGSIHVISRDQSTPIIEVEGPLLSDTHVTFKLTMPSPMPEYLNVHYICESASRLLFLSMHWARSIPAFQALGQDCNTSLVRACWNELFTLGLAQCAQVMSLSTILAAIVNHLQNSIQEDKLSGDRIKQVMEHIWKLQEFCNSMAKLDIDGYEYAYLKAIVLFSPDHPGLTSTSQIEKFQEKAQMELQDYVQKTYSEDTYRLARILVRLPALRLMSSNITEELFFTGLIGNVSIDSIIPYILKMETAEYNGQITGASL
How it was run: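 TR4RE-TK-firefly luciferase cassette from pGL3-(DR)3-TK subcloned into pmirGLO, giving a dual-luciferase reporter. Cells were cotransfected with reporter and TR4 expression plasmid for 24 h, then exposed to test compound for another 24 h: 10 μM for screening or a dose range for curves, with DMSO as negative control. Some arms included ATRA 20 μM. Luciferase was read with a dual-luciferase kit. Means of three independent experiments.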

[3] = molecular target: T1, TR4-LBD; assay: SPRi assay: binding of TR4-LBD to the immobilized FDA-approved drug library
[4] = tested on: NQO2; conditions: read-out: IC50, NQO2 inhibition; cited from earlier work

SMILES	CD characteristic peak for α-helix at 208 nm [1]	EC50 [2] [nM]	Effect on TR4 transactivation [2]	Effect on TR4 transactivation in the presence of ATRA [2]	Efficiency relative to ATRA (EC50 ratio) ([2]; genistein EC50 2.42 μM vs ATRA 23.8 μM)	Kd [3] [nM]	Luciferase activity (TR4 transactivation), validation of the reporter system [2]	CD characteristic peak for the β-sheet at 216 nm [1]	IC50 [4] [nM]
O=c1c(-c2ccc(O)cc2)coc2cc(O)cc(O)c12 [Genistein]	significantly increased	2420	most potent activator	equivalent to that of genistein single treatment	approximately 10 times	–	–	–	–
CC1=C(/C=C/C(C)=C/C=C/C(C)=C/C(=O)O)C(C)(C)CCC1 [ATRA, all-trans-retinoic acid]	–	–	–	–	–	100000	elevated	–	–
C=C(c1ccc(C(=O)O)cc1)c1cc2c(cc1C)C(C)(C)CCC2(C)C [bexarotene]	–	37500	–	–	–	84.8	suppressed	–	–
Cc1cn(-c2cc(NC(=O)c3ccc(C)c(Nc4nccc(-c5cccnc5)n4)c3)cc(C(F)(F)F)c2)cn1 [Nilotinib (AMN-107)]	–	1050	most potent inhibitor	almost blocked the activation of TR4 by ATRA	–	–	–	significantly reduced	1800
